Experimental findings from ChEMBL document CHEMBL5126498, “Peptidomimetic nitrile warheads as SARS-CoV-2 3CL protease inhibitors” (RSC Med Chem, 2021) are described below.

Series [1] relates to SARS-CoV-2. The series is described as follows: Antiviral activity against SARS-CoV-2 infected in African Green monkey Vero E6 cells assessed as reduction in viral plaques by plaque reduction assay. The settings on record: Severe acute respiratory syndrome coronavirus 2, Vero C1008. The class given is functional, organism-based. Background: Plaques are areas of infected cells; plaque reduction assays count them against a control.

Series [2] has as its system SARS-CoV-2. Description: Antiviral activity against SARS-CoV-2 infected in African Green monkey Vero E6 cells assessed as reduction in viral plaques in presence of efflux inhibitor CP-100356 by plaque reduction assay. The settings on record: Severe acute respiratory syndrome coronavirus 2, Vero C1008. The class given is functional, organism-based.
Series [3] is described as follows: Cytotoxicity against African Green monkey Vero E6 cells assessed as reduction in cell viability by CellTiter-Glo assay. The class given is toxicity, cell-based, Vero C1008. The settings on record: chlorocebus sabaeus. In a few lines:
(§1)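 Vero E6 or A549 cells were seeded at 1×10^4/well and left overnight. Compounds were added at final 50 and 200 μM in 0.5% DMSO for 24 h. Read-out was CellTiter-Glo luminescence, with viability calculated relative to 0.5% DMSO-treated cells. Quadruplicate wells were run in one experiment, and CC50 was interpolated where possible.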
A general note: In ATP-based viability assays light output follows the ATP content of the culture.

The nature of series [4]: Cytotoxicity against human A549 cells assessed as reduction in cell viability by CellTiter-Glo assay. The class given is toxicity, cell-based. In a few lines: as §1
Series [5] in a line: Cytotoxicity against African Green monkey Vero E6 cells assessed as reduction in cell viability by CCK-8 assay. The class given is toxicity, cell-based, Vero C1008. Particulars: chlorocebus sabaeus. In a few lines: (§2)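 Vero E6 or A549 cells were seeded at 1×10^4/well and left overnight. Compounds were added at final 50 and 200 μM in 0.5% DMSO for 24 h. CCK-8 absorbance was read at 450 nm, and viability was calculated relative to 0.5% DMSO-treated cells. Quadruplicate wells were run in one experiment, and CC50 was interpolated where possible.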
(Formazan colour is commonly taken as a measure of viable cells.)

A short description of series [6]: Cytotoxicity against human A549 cells assessed as reduction in cell viability by CCK-8 assay. The class given is toxicity, cell-based. A digest of the protocol:
as §2

The target of series [7] is T1, Cathepsin B (Homo sapiens, UniProt P07858). The series is described as follows: Inhibition of human cathepsin B at 1 uM relative to control.
For series [8], the target named is T2, Cathepsin S (Homo sapiens, UniProt P25774). The series is described as follows: Inhibition of human cathepsin S at 1 uM relative to control. In a few lines: (§3)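 Human cathepsin S fluorometric kit assay, with compound incubated 30 min at room temperature at final 1% DMSO. […] Enzyme-control and test slopes were obtained by linear regression, and % relative inhibition was calculated per kit.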
Target sequence in this assay (P25774 115-331 limits assumed): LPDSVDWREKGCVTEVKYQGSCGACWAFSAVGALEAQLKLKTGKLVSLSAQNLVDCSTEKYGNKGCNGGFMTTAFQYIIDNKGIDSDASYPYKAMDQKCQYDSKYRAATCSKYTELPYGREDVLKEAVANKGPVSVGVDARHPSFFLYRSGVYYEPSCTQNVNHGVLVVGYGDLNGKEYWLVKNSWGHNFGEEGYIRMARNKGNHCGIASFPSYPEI

In series [9] the target is T3, Procathepsin L (Homo sapiens, UniProt P07711). The series is described as follows: Inhibition of human cathepsin L at 1 uM relative to control.
Target sequence in this assay (P07711 114-333 limits assumed): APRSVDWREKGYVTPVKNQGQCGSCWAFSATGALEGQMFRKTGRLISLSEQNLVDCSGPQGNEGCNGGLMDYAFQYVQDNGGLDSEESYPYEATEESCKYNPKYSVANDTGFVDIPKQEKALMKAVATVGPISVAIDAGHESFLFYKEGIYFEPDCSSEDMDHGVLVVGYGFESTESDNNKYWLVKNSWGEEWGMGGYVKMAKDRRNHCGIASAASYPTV
The target of series [10] is Replicase polyprotein 1ab (Severe acute respiratory syndrome coronavirus 2, UniProt P0DTD1). Description: Inhibition of SARS-CoV-2 3CL protease by FRET assay.
Series [11] addresses T3, Procathepsin L. Description: Inhibition of human cathepsin L.
Target sequence in this assay (P07711 whole entry): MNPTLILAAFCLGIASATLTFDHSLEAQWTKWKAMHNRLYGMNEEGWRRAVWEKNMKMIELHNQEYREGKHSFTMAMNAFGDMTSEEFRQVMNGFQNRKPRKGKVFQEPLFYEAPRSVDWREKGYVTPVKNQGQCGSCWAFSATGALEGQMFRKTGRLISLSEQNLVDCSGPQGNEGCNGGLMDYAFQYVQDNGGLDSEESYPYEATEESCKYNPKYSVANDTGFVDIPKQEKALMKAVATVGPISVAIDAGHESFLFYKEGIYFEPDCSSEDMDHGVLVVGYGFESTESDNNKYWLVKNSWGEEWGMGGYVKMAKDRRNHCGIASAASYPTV
In series [12] the target is T1, Cathepsin B. The series is described as follows: Inhibition of human cathepsin B.
The target of series [13] is T2, Cathepsin S. The series is described as follows: Inhibition of human cathepsin S. In a few lines:
as §3
Target sequence in this assay (P25774 whole entry): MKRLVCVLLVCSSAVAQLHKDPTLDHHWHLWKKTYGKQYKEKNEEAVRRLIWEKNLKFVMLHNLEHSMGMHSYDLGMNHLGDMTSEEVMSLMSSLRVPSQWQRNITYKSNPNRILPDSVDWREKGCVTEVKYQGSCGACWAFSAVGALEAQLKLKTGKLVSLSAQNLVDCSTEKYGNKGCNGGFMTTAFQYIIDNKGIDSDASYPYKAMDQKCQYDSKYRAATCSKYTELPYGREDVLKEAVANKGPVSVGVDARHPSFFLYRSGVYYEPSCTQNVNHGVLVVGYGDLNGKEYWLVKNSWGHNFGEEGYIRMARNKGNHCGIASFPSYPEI

Series [14] in a line: Selectivity ratio, ratio of IC50 for inhibition of human cathepsin B to IC50 for inhibition of SARS-CoV-2 3CL protease.
Series [15] in a line: Glutathione reactivity at pH 7.4 assessed as compound recovery measured after 24 hrs by LC-MS/MS method. The class given is physicochemical. Particulars: glutathione solution, read-out: Activity.
Series [16] can be described thus: Stability of the compound in presence of glutathione by LC-MS/MS method. The class given is physicochemical.
Series [17] is described as follows: Selectivity ratio, ratio of IC50 for inhibition of human cathepsin S to IC50 for inhibition of SARS-CoV-2 3CL protease.
Series [18] is described as follows: Selectivity ratio, ratio of IC50 for inhibition of human cathepsin L to IC50 for inhibition of SARS-CoV-2 3CL protease.
Series [19] deals with Replicase polyprotein 1ab (Severe acute respiratory syndrome coronavirus 2) (UniProt P0DTD1). Description: Reversible inhibition of SARS-CoV-2 3CL protease assessed as enzyme recovery measured after 4 hrs by dialysis method relative to control. Further details: scale not given: the % may be the effect or the level left. In a few lines: (§4)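 SARS-CoV-2 3CLpro (final 2 μM) was preincubated with 20 μM inhibitor for 30 min at room temperature. Activity was compared with apo-enzyme dialysed under identical conditions.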

The target is the same in series [20]. The series is described as follows: Reversible inhibition of SARS-CoV-2 3CL protease assessed as enzyme recovery measured after 3 days by dialysis method relative to control. Further details: scale not given: the % may be the effect or the level left. The settings on record: time 3.0 day. In a few lines: as §4
Series [21] is described as follows: Inhibition of Enterovirus 71 3Cpro.

SMILES strings stand for the structures.

What is called EC50 is the concentration at which the effect is half-maximal. Usually CC50 stands for the concentration at which the toxic effect on the cells reaches its halfway point. A word on the inhibition: it is the change of the read-out against control, counted positive when it falls. The IC50 is the concentration at which inhibition is half-maximal.

Consider `CCOc1cccc2[nH]c(C(=O)N[C@@H](CC(C)C)C(=O)N[C@H](C#N)C[C@@H]3CCCNC3=O)cc12`, for which the EC50 with SARS-CoV-2 [1] was determined as 4800 nM; in the series with SARS-CoV-2 [2], 120 nM. For the same molecule, the CC50 in [3], in series [4], in series [5] and in series [6] was above 200 µM in each case. In addition, the inhibition was below 1% on Cathepsin B [7], 74% at Cathepsin S [8] and below 1% against Procathepsin L [9].
For the molecule `COc1cccc2[nH]c(C(=O)N[C@@H](CC(C)C)C(=O)N[C@@H](C[C@@H]3CCCNC3=O)C(=O)CO)cc12`, the CC50 in series [3], in series [4], in [5] and in series [6] was above 200 µM throughout.
Take `CC(C)C[C@H](NC(=O)[C@@H](NC(=O)[C@H](C)NC(=O)OCc1ccccc1)C(C)C)C(=O)N[C@H](C#N)CCC(N)=O`: it took 4600 nM to reach half-maximal inhibition in [10] (IC50).
In the case of `COc1cc(Cl)cc2[nH]c(C(=O)N[C@@H](CC(C)C)C(=O)N[C@H](C#N)C[C@@H]3CCCNC3=O)cc12`, the EC50 stood at 2200 nM with SARS-CoV-2 [1] and 233 nM with SARS-CoV-2 [2]. Moreover, the CC50 in series [3], in series [4], in series [5] and in [6] was above 200 µM in each case. Besides, the IC50 against Procathepsin L [11] amounted to 470 nM; on Cathepsin B [12] it was 18 µM; against Cathepsin S [13], 400 nM. In addition, the inhibition against Cathepsin B [7] is below 1%; on Cathepsin S [8], 72%; against Procathepsin L [9], 37%.
Regarding `COc1cc(Cl)cc2[nH]c(C(=O)N[C@@H](CC(C)(C)C)C(=O)N[C@H](C#N)C[C@@H]3CCCNC3=O)cc12`, the values for the EC50 with SARS-CoV-2 [1] and in the series with SARS-CoV-2 [2] were 1500 nM and 210 nM, respectively. Also, the CC50 in [3], in series [4], in series [5] and in series [6] was above 200 µM each time. Further, the results for the inhibition against Cathepsin B [7], on Cathepsin S [8] and at Procathepsin L [9] were below 1%, 64% and 18%, respectively.
Take `COc1cccc2[nH]c(C(=O)N[C@@H](CC(C)C)C(=O)N[C@H](C=O)C[C@@H]3CCNC3=O)cc12`: the CC50 in series [3], in [4], in [5] and in series [6] was above 200 µM throughout. The figures for the IC50 against Procathepsin L [11], against Cathepsin B [12] and against Cathepsin S [13] were 280 nM, 2 µM and 40 nM, respectively. On Procathepsin L [9], this molecule came in with an inhibition of 53%.
As to `CC(C)C[C@H](NC(=O)c1cc2c3c(ccc2[nH]1)CCO3)C(=O)N[C@H](C#N)C[C@@H]1CCCNC1=O`, in the series with SARS-CoV-2 [1], the EC50 is above 10000 nM. Moreover, the CC50 in [3], in [4], in series [5] and in [6] was above 200 µM each time. The inhibition at Cathepsin B [7] was below 1%; against Cathepsin S [8] it was 67%; on Procathepsin L [9], 10%.
Consider `COc1cccc2[nH]c(C(=O)N[C@@H](CC(C)C)C(=O)N[C@H](C#N)C[C@@H]3CCNC3=O)cc12`, for which the EC50 in the series on SARS-CoV-2 [1] is above 5000 nM. The CC50 in series [3], in series [4], in series [5] and in series [6] was above 200 µM in each case. Further, the IC50 against Procathepsin L [11] was determined as 1450 nM; on Cathepsin B [12], 28 µM; against Cathepsin S [13], 700 nM. Moreover, the inhibition is below 1% against Cathepsin B [7], 78% at Cathepsin S [8] and 15% against Procathepsin L [9].
Regarding `COc1cccc2[nH]c(C(=O)N[C@@H](CC(C)C)C(=O)N[C@H](C#N)C[C@@H]3CCCNC3=O)cc12`, the Ratio IC50 in [14] came to 2420; in series [17], 189; in series [18] it was 48. Besides, the EC50 was 2700 nM in the series on SARS-CoV-2 [1] and 230 nM with SARS-CoV-2 [2]. In addition, the CC50 in [3], in [4], in [5] and in series [6] was above 200 µM each time. Moreover, the IC50 at Procathepsin L [11] turned out to be 640 nM; against Cathepsin B [12], 32 µM; against Cathepsin S [13] it was 2500 nM. Also, the results for the inhibition at Cathepsin B [7], at Cathepsin S [8] and against Procathepsin L [9] were below 1%, 73% and 22%, respectively. For the same molecule, the remaining at 24 h in series [15] was at least 90%. For the same molecule, the Stability entry in series [16] is “Stable”. Moreover, the Activity was 10% in series [19] and 45% in series [20].
Molecule `Cc1cc(C(=O)N[C@@H](Cc2ccc(F)cc2)C(=O)N[C@H](C#N)C[C@@H]2CCCNC2=O)no1` yielded an IC50 in series [21] of 14.7 µM.
As to `CC(C)C[C@H](NC(=O)c1cc2c(OC(F)(F)F)cccc2[nH]1)C(=O)N[C@H](C#N)C[C@@H]1CCCNC1=O`, the IC50 in [10] stood at 13.7 nM. The EC50 in the series with SARS-CoV-2 [1] amounted to 2600 nM; with SARS-CoV-2 [2], 350 nM. The CC50 in [3] is above 100 µM; in [4] it was 90 µM; in [5] it was above 100 µM; in [6], 90 µM. Moreover, the figures for the inhibition at Cathepsin B [7], against Cathepsin S [8] and at Procathepsin L [9] were below 1%, 67% and 8%, respectively.
For the molecule `CC(C)C[C@H](NC(=O)OCc1ccccc1)C(=O)N[C@@H](C[C@@H]1CCNC1=O)C(O)S(=O)(=O)O` (some centres not stated), the CC50 in [3], in [4], in [5] and in [6] was above 200 µM throughout. Also, the IC50 against Procathepsin L [11] was found to be 0.25 nM; against Cathepsin B [12], 1.4 µM; on Cathepsin S [13], 23 nM. For the same molecule, the inhibition against Cathepsin B [7] came out at 53%; on Cathepsin S [8], 99%; against Procathepsin L [9] it was 100%.
